# In PubChem BioAssay AID588686 (Southern Research Specialized Biocontainment Screening …, 2011):
# Active and inactive are the calls of the source.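 How the source made its calls: active means inhibition of 30% or more at any tested concentration; inactive means the rest.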
# Biological target: M1-family alanyl aminopeptidase PfA-M1 [Plasmodium falciparum 3D7]
# Assay: PfM1AAP aminopeptidase inhibitors, dose response, biochemical, QFRET, H-Leu-NHMec substrate (AID 588686)
# Conditions: recombinant PfM1AAP, H-Leu-NHMec fluorogenic cleavage
# Outline: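 times = enzyme reaction with compounds for 90 min, room temperature | assay system = recombinant PfM1AAP enzyme | amount = PfM1AAP enzyme at 5 µg/mL final | measure = percent inhibition per dose, IC50 from locked four-parameter fit | repeats = each concentration tested in triplicate | measured by = fluorescence at 370/460 nm | reagent = fluorogenic substrate H-Leu-NHMec at 0.1 mM final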
row,IC50 [µM],SMILES
1,11.4,O=C(NCc1ccc2c(c1)OCO2)C1CCN(S(=O)(=O)c2ccc(-c3cncc4ccccc34)s2)CC1
2,49.9,CC(C)(C)c1ccc(-c2ccc(S(=O)(=O)N3CCC(C(=O)NCc4ccc5c(c4)OCO5)CC3)s2)cc1
3,23.8,CN(C)c1ccc(CNC(=O)C2CCN(S(=O)(=O)c3ccc(Br)s3)CC2)cc1

# Same assay, conditions: recombinant PfM1AAP, H-Leu-NHMec fluorogenic cleavage; at 100 µM (top of the series)
row,inhibition,SMILES
1,inactive,COc1ccc(-c2ccc(S(=O)(=O)N3CCC(C(=O)NCc4ccc5c(c4)OCO5)CC3)s2)cc1
2,inactive,CC[C@H](C)[C@H](NS(=O)(=O)c1ccc(Br)s1)C(=O)NCc1ccc(F)cc1
3,inactive,O=C(NCc1ccc2c(c1)OCO2)C1CCN(S(=O)(=O)c2ccc(-c3cccc(F)c3)s2)CC1
4,inactive,COc1cccc(-c2ccc(S(=O)(=O)N3CCC(C(=O)NCc4ccc5c(c4)OCO5)CC3)s2)c1
5,inactive,O=C(NCc1ccc2c(c1)OCO2)C1CCN(S(=O)(=O)c2ccc(-c3ccccc3)s2)CC1
6,inactive,CC[C@H](C)[C@H](NC(=O)c1ccc([N+](=O)[O-])cc1)C(=O)NCc1ccc(C(F)(F)F)cc1
7,inactive,CC[C@H](C)[C@H](NC(=O)c1ccc(C(C)(C)C)cc1)C(=O)NCc1ccc(C(F)(F)F)cc1
8,inactive,CC[C@H](C)[C@H](NC(=O)c1ccc([N+](=O)[O-])cc1)C(=O)NCc1ccccc1
9,inactive,CC(=O)Nc1cccc(-c2ccc(S(=O)(=O)N3CCC(C(=O)NCc4ccc5c(c4)OCO5)CC3)s2)c1
10,inactive,CC[C@H](C)[C@H](NS(=O)(=O)c1ccc(Br)s1)C(=O)NCc1ccc(C(F)(F)F)cc1
11,inactive,CC[C@H](C)[C@H](NS(=O)(=O)c1cccs1)C(=O)NCc1ccc(F)cc1
12,inactive,CC[C@H](C)[C@H](NC(=O)c1ccc([N+](=O)[O-])cc1)C(=O)NCc1ccc(F)cc1
13,inactive,CC[C@H](C)[C@H](NS(=O)(=O)c1ccc(Br)s1)C(=O)O
